# In the library only some 2.1% were active in any assay of this set; here they are far more common.
# ABCG2 block: human ABCG2 inhibition, ABCB1 as counter-screen | inhibition, % at 6.6 µM | IgMXP3 cells, JC-1 efflux, flow cytometry | hit rate 0.1% among 190,000 | Q9UNQ0 | AID 1325;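 active = inhibition above 80%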;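 note: 0% = DMSO and 100% = nicardipine control wells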
# Target sequence (Q9UNQ0 whole entry, looked up): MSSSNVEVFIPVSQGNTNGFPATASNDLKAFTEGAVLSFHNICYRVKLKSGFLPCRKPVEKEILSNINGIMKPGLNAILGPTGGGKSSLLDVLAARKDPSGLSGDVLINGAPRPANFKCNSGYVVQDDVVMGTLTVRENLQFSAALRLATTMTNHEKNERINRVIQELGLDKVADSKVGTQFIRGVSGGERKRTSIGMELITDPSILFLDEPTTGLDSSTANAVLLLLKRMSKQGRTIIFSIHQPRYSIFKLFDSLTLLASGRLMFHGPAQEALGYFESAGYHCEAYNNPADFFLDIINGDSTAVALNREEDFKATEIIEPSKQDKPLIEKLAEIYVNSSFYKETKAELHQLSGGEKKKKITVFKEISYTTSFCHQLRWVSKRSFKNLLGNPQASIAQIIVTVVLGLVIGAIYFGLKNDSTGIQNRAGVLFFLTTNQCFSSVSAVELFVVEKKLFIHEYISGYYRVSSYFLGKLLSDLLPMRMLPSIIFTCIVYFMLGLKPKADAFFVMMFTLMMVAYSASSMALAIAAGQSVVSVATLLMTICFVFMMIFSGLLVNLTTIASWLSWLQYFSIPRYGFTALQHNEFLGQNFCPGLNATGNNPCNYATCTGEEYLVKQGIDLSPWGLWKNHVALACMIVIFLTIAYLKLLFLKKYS
#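 Incubation: cells with compound and JC-1, 10 min at 25 °C, rotating, no wash / Test system: IgMXP3 (ABCG2) plus far-red-tagged CCRF-Adr (ABCB1) cells / Compound dosing: one concentration, 6.6 µM final / Also added: JC-1 fluorescent substrate / Evaluation: efflux inhibition in percent versus controls / Detection: flow cytometry, 530 nm JC-1 signal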
# MT stabilizer: microtubule stabilizers in HeLa cells | HeLa tubulin immunostaining HCS, 24 h; share of cells brighter than vehicle mean+2SD | % tubulin-high responders, % at 10 µM | hit rate 0.83% among 200,000;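 active = plate Z-score above 3 for both tubulin-high and condensed-nucleus cell shares, with cell loss under 80%, at 10 µM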;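 note: anti alpha tubulin signal scored within the nucleus-defined area of each cell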
# ABCB1 inh: blocks JC-1 efflux by human ABCB1 transporter; CCRF-Adr cells, flow cytometry; P08183; inhibition, % at 6.6 µM; hit rate 0.067% among 190,000; in the data active = inhibition above about 40%;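 note: 0% = vehicle and 100% = reference inhibitor; higher value means more JC-1 retained so stronger ABCB1 efflux block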
# Autophagy mod: autophagy modulation, high-content screen. MEF GFP-LC3 puncta imaging; test concentration mostly 10 µM. calls only at 10 µM (by protocol). hit rate 0.98% among 190,000;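 active = percentage of spot-positive cells more than 3 SD above its plate mean, without a fluorescence outlier flag or 80% toxicity; inconclusive = no clear call, values can overlap the other calls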;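 note: spot-positive cell cutoff set from DMSO-treated cells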
# Arbovirus anti: antivirals against arbovirus infection. arbovirus infection cell-based antiviral screen. inhibition, % at 10 µM. hit rate 0.37% among 200,000; in the data active = inhibition above about 30%
# bCat nuc transl: alters nuclear translocation of beta-catenin in HeLa cells. immunofluorescence imaging. nuclear translocation activity, % at 5 µM. hit rate 0.3% among 190,000;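 active = nuclear translocation activity above 50% at 5 µM, with a well cell count of 50 or more; inconclusive = wells under 50 cells across six images, flagged as toxic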;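 note: per-cell ratio of nuclear to cytoplasmic median beta-catenin stain intensity; plate controls were DMSO negative control for no effect and GSK-3 inhibitor IX positive control for full effect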
#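 Read-out: Nuclear/cytoplasmic beta-catenin signal ratio, % activation | Assay system: Human HeLa cell line | Times: 24 h compound exposure at 37°C, 5% CO2 | Signal: Fluorescence imaging of beta-catenin antibody stain plus DAPI | Dosing: 5 µM primary, 0.02–20 µM confirmation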
# * hit, by the source's call; i = inactive; ? = inconclusive; . = not tested or not shown; + = active, no number.
SMILES,ABCG2 block,MT stabilizer,ABCB1 inh,Autophagy mod,Arbovirus anti,bCat nuc transl
Cc1ccc2nc(NCc3ccccc3)[nH]c2c1,1,22*,-1,+,-14,11
O=c1cc(CSc2nnnn2-c2ccccc2)nc(Nc2ccc(F)cc2)[nH]1,1,2,0,i,31*,-2
CCCOc1ccc(C(=O)Nc2nc(C)c(Cc3ccc4c(c3)OCO4)s2)cc1,3,13,.,i,-14,2
Cc1nn(CC(O)Cn2c3c(c4ccccc42)CCN(C)C3=O)c(C)c1Br (stereo not given),1,3,-3,i,36*,-1
CCOc1cc(/C=C/c2ccc3cccc([N+](=O)[O-])c3n2)ccc1O,-5,2,0,i,-3,0
Cc1ccnc(NC(=O)CCC(=O)N(CC(=O)NC(C)(C)C)c2ccc(F)c(Cl)c2)c1,1,1,0,i,-4,0
O=C(N/N=C/C=C/c1ccccc1)NC1CCCCC1,12,2,2,+,1,2
COc1ccc(CN2C3CCCC2CC(NC(=O)Nc2ccccc2)C3)cc1 (stereo not given),-1,3,0,i,-11,-3
O=c1c2c3c(sc2nc2n1CCC2)CCC3,0,3,0,i,-1,2
N/C(=N\c1nc(CSc2ccc(Cl)cc2)cc(=O)[nH]1)Nc1cccc2ccccc12,0,3,0,+,-5,.
OC(Cn1ccnc1)c1ccc(Cl)cc1Cl (stereo not given),2,7,1,i,1,-4
O=c1/c(=C/c2ccc(O)cc2)sc2n1CCCN=2,15,3,1,i,47*,1
c1ccc(CC2CCN(Cc3ccccn3)CC2)cc1,0,2,0,i,10,0
COc1ccc2nc(N3C(=O)CC(Cc4cc(C)cc(C)c4)C3=O)sc2c1 (stereo not given),10,3,2,i,39*,0
COc1ccc2c(c1)N(C)/C(=C1/SC(=NCc3ccccc3)N(c3ccccc3)C1=O)S2,2,3,0,+,-12,-1
CC(=O)N1c2ccccc2N(Cc2ccc(C)cc2C)C(=O)C1(C)C,2,19*,1,+,-4,.
Cc1ccc2cc(CN(CCN3CCOCC3)Cc3nnnn3Cc3ccco3)c(=O)[nH]c2c1C,4,4,1,+,-1,-4
S=C(NCc1ccccc1)N1CCn2cccc2C1c1cccnc1 (stereo not given),0,2,0,i,34*,-2
COc1cc(NC(=O)Cn2ncc(Cl)c(Cl)c2=O)c(C)cc1[N+](=O)[O-],3,14,2,+,-36,6
CC(=O)Nc1ccc(-c2cc(NC(C)=O)n(-c3ccccc3)n2)cc1,0,6,0,i,-2,0
COc1ccc(NC(=O)/C(C#N)=C\C=C\c2ccco2)cc1,4,19*,0,i,5,9
CCN(CC)CCCNc1nc2cc(OC)c(OC)cc2c2nc(-c3ccccc3)nn12,3,1,1,+,-42,2
COc1ccc(S(=O)(=O)Cc2ccc(C(=O)N3CCN(c4cccc(C)c4)C(C)C3)o2)cc1 (stereo not given),4,24*,2,i,-16,.
COc1ccc(CSc2nnnn2-c2ccccc2)cc1,8,2,1,i,-1,.
CCc1cccc2cc3c(N)c(C(=O)Nc4ccc(S(=O)(=O)N5CCCC5)cc4)sc3nc12,-1,4,5,+,-20,3
SMILES,ABCG2 block,MT stabilizer,ABCB1 inh,Autophagy mod,Arbovirus anti,bCat nuc transl
O=C(Nc1cc(S(=O)(=O)N2CCCCC2)ccc1Cl)c1ccccc1NS(=O)(=O)c1ccc(F)cc1,2,6,1,+,-5,0
CCOC(=O)c1cccc(NC(=S)N2CCN(c3ncc4c(=O)c(C(=O)O)cn(CC)c4n3)CC2)c1,0,4,0,i,14,-5
CC(=O)c1sc2nc(-c3cccs3)cc(C(F)(F)F)c2c1N,42,5,11,+,6,5
Cc1sc2nc(SCC(=O)C(C)(C)C)n(Cc3ccco3)c(=O)c2c1C,3,35*,1,i,-8,4
O=C(COC(=O)c1cccs1)NCc1ccco1,.,.,.,.,.,-7
O=c1c(-c2ccccc2)c(O)cc(-c2ccncc2)n1-c1ccc(Cl)cc1,8,4,0,i,5,-4
CCOC(=O)C(=O)Nc1ccc(OCc2ccccc2)cc1,3,2,0,i,3,-1
N#Cc1ccccc1OCCCNC1CCCC1,0,11,0,i,-4,-1
Cc1ccc(N/C(N)=N/c2nc3c(c(=O)[nH]2)CCCC3)c(C)c1,4,20*,0,i,-20,10
Nc1cccc(CCc2nc3cc4ccccc4cc3[nH]2)c1,3,18,.,i,-18,81*
CCCCCCN(C(=O)CCCCCN1C(=O)NC(c2ccc(-c3ccccc3)cc2)C(C(=O)OCc2ccccc2)=C1C)C(C)C(=O)NCCCC (stereo not given),13,5,5,+,-9,-4
COc1ccccc1NC(=O)c1cnc(Nc2ccccc2OC)c2ccccc12,10,35*,4,i,-12,118*
CCOC(=O)C1=C(N)n2c(s/c(=C/c3ccco3)c2=O)=C(C(=O)OC)C1c1ccco1 (stereo not given),2,46*,1,i,-16,-4
CCN1C(=O)/C(=C2/Sc3ccc(OC)cc3N2C)SC1=Nc1cccc(O)c1,0,2,0,i,-7,3
COC(=O)c1c(NC(=O)CC2Nc3ccccc3NC2=O)sc(C)c1C (stereo not given),-1,2,0,+,0,.
N#C/C(=C\c1cccc([N+](=O)[O-])c1)C(=O)NCc1ccc(Cl)cc1,5,4,1,i,-29,-4
COc1ccc(Cn2c(SCc3cc(C)ccc3C)nc3cc(OC)c(OC)cc3c2=N)cc1,8,50,11,+,-32,-1
CCOc1ccc(C2C(C#N)=C(N)Oc3cc(C)oc(=O)c32)cc1 (stereo not given),0,2,0,i,19,1
NC(=O)C1(c2ccccc2)CCOCC1,0,3,0,+,3,-1
CC1CCN(C(=O)CN2C(=O)c3cccc4cccc(c34)C2=O)CC1,1,2,1,i,17,-4
COc1cc2c(cc1OC)C1=CC(=O)C(=O)N1C(C)(C)C2,5,9,3,+,-1,10
COc1cc(C(=O)N2CCN(c3ccc(C)cc3C)CC2)cc(OC)c1OC,4,27*,1,i,-5,27
Cc1ccc(S(=O)(=O)c2cnc(-c3ccccc3)nc2Oc2ccccc2)cc1,-3,8,0,i,5,-5
CC(=O)N1CCC(N(CCN2CCOCC2)C(=S)Nc2cc(C)ccc2C)CC1,-5,3,-1,i,8,0
CCc1nc(SCc2ccc(F)cc2)[nH]c(=O)c1C#N,5,3,1,i,40*,-2
COc1cc(/C=N/NC(=O)c2ccccc2Cl)ccc1Oc1ccc([N+](=O)[O-])cn1,5,17*,1,i,-22,2

# Source: PubChem BioAssay
